TRPC6 act: activates the mouse TRPC6 cation channel. B-score at 10 µM. HEK293-TRPC6 membrane potential dye fluorescence; hits give high values. Q61143. actives 0.13% (n = 310,000);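 active means B-score of the integrated fluorescence ratio above library mean plus 3 SD, and starting fluorescence ratio within library mean plus 5 SD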;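 further: higher score means more depolarization so channel activation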
Target sequence (Q61143 whole entry, looked up): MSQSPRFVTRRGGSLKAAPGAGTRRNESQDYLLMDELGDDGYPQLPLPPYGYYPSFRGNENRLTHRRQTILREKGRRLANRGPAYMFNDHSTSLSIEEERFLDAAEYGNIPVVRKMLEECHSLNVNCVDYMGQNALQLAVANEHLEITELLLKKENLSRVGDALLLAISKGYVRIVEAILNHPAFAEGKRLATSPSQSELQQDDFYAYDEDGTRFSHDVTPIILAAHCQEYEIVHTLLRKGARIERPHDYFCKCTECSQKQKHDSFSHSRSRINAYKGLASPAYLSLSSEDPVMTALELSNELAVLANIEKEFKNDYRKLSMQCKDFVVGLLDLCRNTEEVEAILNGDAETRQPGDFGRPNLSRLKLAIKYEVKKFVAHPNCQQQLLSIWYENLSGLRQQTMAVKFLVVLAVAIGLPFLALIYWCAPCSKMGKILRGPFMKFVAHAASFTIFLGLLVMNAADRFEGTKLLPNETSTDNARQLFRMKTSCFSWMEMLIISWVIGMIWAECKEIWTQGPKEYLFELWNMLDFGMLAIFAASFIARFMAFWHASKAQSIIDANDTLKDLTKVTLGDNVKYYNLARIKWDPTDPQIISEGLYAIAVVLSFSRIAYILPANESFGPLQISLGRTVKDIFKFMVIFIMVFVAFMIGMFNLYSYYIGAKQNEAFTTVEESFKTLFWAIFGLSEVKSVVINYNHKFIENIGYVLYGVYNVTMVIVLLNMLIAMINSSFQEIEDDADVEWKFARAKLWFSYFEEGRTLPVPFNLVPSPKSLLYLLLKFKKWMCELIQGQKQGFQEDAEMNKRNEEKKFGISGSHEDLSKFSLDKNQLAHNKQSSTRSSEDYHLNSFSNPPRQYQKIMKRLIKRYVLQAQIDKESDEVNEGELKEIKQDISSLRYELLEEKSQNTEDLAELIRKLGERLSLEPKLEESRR
TRPC6 inh: inhibitors of mouse TRPC6 channel. HEK293-TRPC6, membrane potential dye, ACh-evoked depolarization; hits give low values. B-score at 10 µM. actives 1.1% (n = 310,000). Q61143. AID 2553;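 active means B-score under library mean minus 3 SD, initial fluorescence not abnormally high, positive integrated signal ratio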;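 further: B-score derived from integrated fluorescence ratio over the kinetic read; more negative B-score means stronger inhibition of depolarization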
TRPC4 potent: allosterically enhances the mouse TRPC4 cation channel | Q9QUQ5 | AID 2227 | B-score at 10 µM | HEK293 TRPC4beta/mu-opioid, DAMGO EC20, Fluo-4 Ca2+ flux; hits give high values | actives 0.42% (n = 310,000);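 active means B-score of calcium response area above 5 SD of library B-scores, with initial fluorescence ratio within 5 SD of library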;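 further: B-score of integrated fluorescence ratio over time as area under calcium response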
TRPC4 agonist: opens the mouse TRPC4 cation channel. Q9QUQ5. HEK293 TRPC4beta/mu-opioid, Fluo4 calcium fluorescence; hits give high values. B-score at 10 µM. actives 0.49% (n = 310,000). AID 2237;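 active means B-score above 5 SD of library B-scores, and initial fluorescence ratio not above library mean plus 5 SD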;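 further: positive B-score marks a calcium rise read as TRPC4 activation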
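Test system: HEK293 cells stably co-expressing mouse TRPC4beta and mu-opioid receptor | Schedule: Fluo4 dye loading 45 min at room temperature, 110 s recording | Measured by: Kinetic Fluo4 calcium fluorescence, 5 s baseline at 1 Hz | Evaluation: B score of integrated ratio | Controls: Buffer (low) and maximal DAMGO (high)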
TRPC4 block: inhibitors of mouse TRPC4 channel; Q9QUQ5; B-score at 10 µM; HEK293 TRPC4beta/mu-opioid, DAMGO-evoked Fluo4 calcium flux; hits give low values; actives 0.39% (n = 300,000);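 active means B-score over 3 SD under the library average, no early fluorescence shift, positive overall ratio signal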
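Assay system – HEK293 line stably carrying TRPC4beta and mu-opioid receptor · Doses – single dose · Detection – Fluo4 calcium-dye fluorescence, kinetic read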
* hit, by the source's call; i = inactive. Hits are enriched below; roughly 2.3% of the tested compounds scored in any of these assays.

SMILES | TRPC6 act | TRPC6 inh | TRPC4 potent | TRPC4 agonist | TRPC4 block
CC(NCc1cccc(Cl)c1Cl)C(O)c1ccccc1 (stereo not drawn) | i | i | i | i | i
CCc1ccc(CNCCc2ccc(F)cc2)cc1 | i | i | i | i | i
CCOC(=O)C1(c2ccccc2)CCN(CCC(=O)Nc2ccccc2OC)CC1 | i | i | i | 50* | i
CCn1ccnc1CN1CCCC(C(=O)c2cc(Cl)ccc2OC)C1 (stereo not drawn) | i | i | i | i | i
NCCc1c[nH]c2ccc(F)cc12 | i | i | i | i | i
O=c1[nH]c(=O)n(Cc2ccc(F)cc2)c(O)c1C=NCCCO | i | i | i | 57* | -5*
Cc1nn(C)cc1/C=C1/CC2C3CC=C4CC(O)CCC4(C)C3CCC2(C)C1=O (stereo not drawn) | i | i | 10* | i | i
Cc1ccc(C(=O)n2cc(CCN3CCS(=O)(=O)CC3)c3ccccc32)cc1 | i | i | i | i | i
Cc1ccc(C(=O)NC2CC3CCC(C2)N3)cc1 (stereo not drawn) | i | i | i | i | -5*
CCn1cc(CN2CCCC(C(=O)c3cccc(OC)c3)C2)c(C)n1 (stereo not drawn) | i | i | i | 53* | i
CC1(C)C(C(=O)N2CCN(C(=O)c3ccccc3)CC2)C1(C)C | i | i | i | i | i
O=C(c1cccc2ccccc12)C1CCCN(C2CCC2)C1 (stereo not drawn) | i | i | 10* | i | i
CN(C)CCn1cnc2ccccc21 | i | i | 15* | i | i
O=c1[nH]c(=O)n(Cc2ccccc2Cl)c(O)c1C=Nc1ccc(F)cc1 | i | i | i | i | i
OC1/C(=C/c2ccc(F)cc2)N2CCC1CC2 (stereo not drawn) | i | i | i | i | i
CC(C)n1c(=O)c(C=Nc2cccc([N+](=O)[O-])c2)c(O)n(CCc2ccccc2)c1=O | i | i | i | i | i
CN1CCN(CC#CCOc2ccc(Cl)cc2)CC1 | i | i | i | i | i
COc1ccc(CNCCc2cccc(F)c2)c2ccccc12 | i | i | i | 57* | i
CCCC[n+]1cc(=N)o[n-]1 | i | i | i | i | i
CC1(C)CC(CCNCc2ccc3c(c2)OCO3)(Cc2ccccc2)CCO1 (stereo not drawn) | i | i | i | 60* | i
CCCCCSc1cc(O)c(C(CNC)C(C)C)cc1OC (stereo not drawn) | i | i | i | i | i
CCC(CO)Nc1ccc([N+](=O)[O-])c2cccnc12 (stereo not drawn) | i | i | i | i | i
Cc1cccc(N=Cc2c(O)n(-c3ccccc3C)c(=O)[nH]c2=O)c1 | i | i | 24* | i | i
COc1cc(C)c(CNCCc2c[nH]c3ccccc23)cc1C | i | i | i | 144* | i
COc1ccc2c(c1O)C13CCN(C)C(C2)C1CCC(=O)C3 (stereo not drawn) | i | i | i | 93* | i
SMILES | TRPC6 act | TRPC6 inh | TRPC4 potent | TRPC4 agonist | TRPC4 block
COc1ccc2[nH]cc(CCN(C)C)c2c1 | i | i | 19* | i | i
Cc1cc(NCCN)nc2ccccc12 | i | i | 28* | i | i
COc1cc(OC)c(OC)cc1CNCCc1ccc(OC)c(OC)c1 | i | i | i | i | i
C=CCn1c(O)c(/C=N/N2CCCCC2)c(=O)[nH]c1=O | i | i | i | i | i
N#Cc1ccc(N2CCNCC2)c(F)c1 | i | i | i | 53* | i
O=C(O)C(O)(c1ccccc1)C1CCCC1 (stereo not drawn) | i | i | i | i | i
COc1ccc(CC2c3cc(OC)c(OC)cc3CCN2C)cc1OC (stereo not drawn) | i | i | i | i | i
O=C(O)Cc1cnc[nH]1 | i | i | i | i | i
Clc1ccc2c(c1)C(c1ccccc1Cl)=NCc1nnc(N3CCN(CCOc4ccccc4)CC3)n1-2 | i | i | 29* | i | i
COc1cc(OC)c(OC)cc1CNCCc1cccc(F)c1 | i | i | i | i | i
CC(=O)O[C@@H]1/C=C/[C@](C)(O)C[C@@H](C)C/C=C/[C@H]2[C@@H]3O[C@]3(C)[C@@H](C)[C@H]3[C@H](Cc4ccccc4)NC(=O)[C@@]312 | i | i | i | i | i
CS(=O)(=O)NNP(=O)(NNS(C)(=O)=O)NC(=O)c1ccccc1 | i | i | i | i | i
Clc1ccc(CCNCc2ccncc2)c(Cl)c1 | i | i | i | 50* | i
CCOC(=O)c1ccc(-[n+]2c(-c3ccccc3)cc(-c3ccccc3)cc2-c2ccccc2)cc1 | i | i | i | i | i
CN(C)CCc1nc2ccccc2c(=O)n1-c1ccccc1 | i | i | i | i | i
Cc1cccc(OP(=O)(Oc2ccccc2)OC(c2ccccc2)C(F)(F)F)c1 (stereo not drawn) | i | i | i | i | i
CN(CCOc1ccc(C=C2C(=O)NC(=O)NC2=O)cc1)c1ccccn1 | i | i | i | 46* | -6*
COC(=O)C1=CCCN(C)C1 | i | i | i | 99* | i
CN(C)C(CNC(=O)Cc1ccc(Br)cc1)c1ccccc1 (stereo not drawn) | i | i | i | 175* | i
COc1ccc2c(c1O)[C@]13CCN(C)[C@H](C2)[C@@H]1CCC(=O)C3 | i | i | i | 114* | i
CS(=O)(=O)NNP(=O)(NNS(C)(=O)=O)NC(=O)c1ccc(Br)cc1 | i | i | i | i | i
N=c1c2c(n(Cc3ccc(Cl)cc3Cl)c3c1CCC3)CCCC2 | i | -5.1* | i | i | i
COc1ccc(-n2c(CNCCc3ccc(C)cc3)nc3ccccc3c2=O)cc1 | i | i | i | 134* | i

Screening data as filed in PubChem.
